The values below come from PubChem BioAssay AID540246 (Broad Institute, 2011).

The structures appear in SMILES notation. Active and inactive are the calls of the source.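 How the source made its calls: active means IC50 no more than ten times the top valid dose, with luminescence dropping as cells die; inconclusive means flat curve losing 30 to 70% of signal, or poor fit; inactive means the rest, including signal rises.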

A short description of the assay: cell viability loss over short exposure – CellTiter-Glo, 3 h, dry powder, cytotoxicity control for SR-BI HDL uptake inhibitor project, dose response (AID 540246). The settings on record: ldlA[mSR-BI] CHO cells viability, CellTiter-Glo ATP, 3 h; at 35 µM (top of the series). An outline of the steps: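 Test system: ldlA[mSR-BI] cells. Buffer or medium: Ham's F12 growth medium containing 10% FCS. Compound: eight doses per compound. Times: 3 h compound exposure of cells at 37 °C. Technique: cell Titer Glo ATP luminescence. Read-out: IC50 for loss of cell viability fitted from dose series.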
For `C[C@H]1CN([C@@H](C)CO)C(=O)c2cc(NC(=O)Cc3cn(C)c4ccccc34)ccc2O[C@@H]1CN(C)S(=O)(=O)c1ccc(F)cc1`, the activity change, negative = cytotoxicity was 6.2% (inactive). As to `COC(=O)c1cn(C(=O)c2cccc3ccccc23)c2ccccc12`, the activity change, negative = cytotoxicity is -9.72% (inactive).

Regarding `C[C@H](CO)N1C[C@H](C)[C@H](CN(C)S(=O)(=O)c2ccc(F)cc2)Oc2ccc(NS(C)(=O)=O)cc2C1=O`, the activity change, negative = cytotoxicity is -0.83% (inactive). Consider `CCn1c(COc2c(C)cccc2C)nnc1SCC(=O)N1CCN(c2ccccc2)CC1`, for which the activity change, negative = cytotoxicity was -2.44% (inactive). As to `O=C(Nc1ccc(-c2nc3cc(NC(=O)c4ccccc4Cl)ccc3o2)cc1)c1ccccc1Cl`, the activity change, negative = cytotoxicity is 15.2% (inactive). For `CC(C)(C)NC(=O)N1CCN(c2ncccc2C(F)(F)F)CC1`, the activity change, negative = cytotoxicity was 5.12% (inactive). The result for `Cc1cc(C)n(CC(=O)NC2CCCc3c2cnn3-c2ccc(C)c(C)c2)n1` (stereo not drawn) reads 0.308% (inactive); that for `CCc1cc2cc3c(cc2nc1SCC(=O)OC(C)C)OCO3`, 0.059% (inactive).

For `O=C(Nc1ccc(-c2nc3cc(NC(=O)c4ccccc4[N+](=O)[O-])ccc3o2)cc1)c1ccccc1[N+](=O)[O-]`, the activity change, negative = cytotoxicity was 9.71% (inactive). For the molecule `COc1ccc([C@H]2CC(=O)C=C(c3cccc4c3sc3ccccc34)C2)cc1OC`, the activity change, negative = cytotoxicity is 3.09% (inactive). As to `CCc1sc(N2C(=O)C3C4CCC(C4=C(C)C)C3C2=O)nc1-c1ccccc1` (stereo not drawn), the activity change, negative = cytotoxicity is 3.35% (inactive).

For the molecule `C[C@@H]1CN([C@H](C)CO)C(=O)c2cc(NC(=O)Cc3cn(C)c4ccccc34)ccc2O[C@H]1CN(C)S(=O)(=O)c1ccc(F)cc1`, the activity change, negative = cytotoxicity is 3.35% (inactive). The result for `O=C(Nc1ccc(-c2nc3cc(NC(=O)c4ccc(NC(=O)c5cccc6ccccc56)cc4)ccc3[nH]2)cc1)c1ccc(NC(=O)c2cccc3ccccc23)cc1` reads -0.376% (inactive).

Turning to `O=C(Nc1cc(C(F)(F)F)ccc1Cl)c1ccccc1NS(=O)(=O)c1ccc(Cl)cc1`, the activity change, negative = cytotoxicity is 4.37% (inactive). To `Nc1ccc(C(=O)Nc2ccc(-c3nc4ccc(NC(=O)c5ccc(N)cc5)cc4[nH]3)cc2)cc1` belongs 11.1% (inactive); to `C[C@H]1CN([C@@H](C)CO)C(=O)c2cccc(N(C)C)c2O[C@@H]1CN(C)Cc1ccc(Cl)c(Cl)c1`, -9.85% (inactive); to `COc1cccc(-c2csc(N3CCN(C(=S)Nc4cccc(Cl)c4)CC3)n2)c1`, -1.79% (inactive).

`C[C@@H]1CN([C@H](C)CO)C(=O)c2cc(NC(=O)Cc3cn(C)c4ccccc34)ccc2O[C@H]1CN(C)S(=O)(=O)c1ccccc1`: the activity change, negative = cytotoxicity is 1.67% (inactive). In the case of `C[C@@H]1CN([C@H](C)CO)C(=O)c2cc(NC(=O)Cc3cn(C)c4ccccc34)ccc2O[C@H]1CN(C)C(=O)Nc1ccc(F)cc1`, the activity change, negative = cytotoxicity was 0.369% (inactive). As to `Cc1cc(SC(C)C(=O)Nc2ncc(Cl)cc2Cl)nc2ccccc12` (stereo not drawn), the activity change, negative = cytotoxicity was -7.81% (inactive). Turning to `CNC[C@@H]1Oc2ccc(NC(=O)Cc3cn(C)c4ccccc34)cc2C(=O)N([C@H](C)CO)C[C@H]1C`, the activity change, negative = cytotoxicity was -2.77% (inactive). Turning to `C[C@@H]1CN([C@H](C)CO)C(=O)c2cc(NC(=O)Cc3cn(C)c4ccccc34)ccc2O[C@@H]1CN(C)S(=O)(=O)c1ccc(F)cc1`, the activity change, negative = cytotoxicity is 4.76% (inactive). Turning to `C[C@H]1CN([C@@H](C)CO)C(=O)c2cccc(NC(=O)Nc3ccccc3)c2O[C@@H]1CN(C)Cc1ccccc1`, the activity change, negative = cytotoxicity was 6.56% (inactive).

Turning to `C[C@H]1CN([C@@H](C)CO)C(=O)c2cc(NC(=O)Nc3ccccc3)ccc2O[C@@H]1CN(C)Cc1ccc(Cl)c(Cl)c1`, the activity change, negative = cytotoxicity was -3.65% (inactive).

Take `C[C@@H]1CN([C@H](C)CO)C(=O)c2cc(NC(=O)Cc3cn(C)c4ccccc34)ccc2O[C@H]1CN(C)S(=O)(=O)c1ccc(Cl)cc1`: the activity change, negative = cytotoxicity is 1.29% (inactive). The result for `O=C(Nc1ccccc1Cl)c1ccccc1NS(=O)(=O)c1ccccc1` reads 0.062% (inactive); that for `C[C@@H]1CN([C@H](C)CO)C(=O)c2cc(NC(=O)Cc3cn(C)c4ccccc34)ccc2O[C@H]1CN(C)S(C)(=O)=O`, 0.836% (inactive).

In the case of `C[C@H]1CN([C@@H](C)CO)C(=O)c2cccc(NC(=O)Nc3ccccc3)c2O[C@@H]1CN(C)S(C)(=O)=O`, the activity change, negative = cytotoxicity was -2.86% (inactive). With `C[C@H]1CN([C@@H](C)CO)C(=O)c2cccc(NC(=O)Nc3ccccc3)c2O[C@@H]1CN(C)Cc1ccc(C(F)(F)F)cc1`, the activity change, negative = cytotoxicity was 0.509% (inactive). The result for `C[C@H]1CN([C@@H](C)CO)C(=O)c2cccc(NC(=O)Nc3ccccc3)c2O[C@@H]1CN(C)C` reads -3.85% (inactive); that for `CC(C)OCCCNC(=O)c1ccc(C2SCC(=O)N2Cc2ccco2)cc1` (stereo not drawn), 0.099% (inactive); that for `C[C@H](CO)N1C[C@H](C)[C@@H](CN(C)S(=O)(=O)c2ccc(F)cc2)Oc2ccc(NC(=O)Cc3cn(C)c4ccccc34)cc2C1=O`, 4.04% (inactive). To `CCOC(=O)N1CCC(NC(=O)c2ccc3c(c2)N(Cc2ccc(F)cc2)CCS3)CC1` belongs -2.37% (inactive). Regarding `CC(OC(=O)c1cccc(NS(C)(=O)=O)c1)C(=O)Nc1ccc(N2CCOCC2)cc1` (stereo not drawn), the activity change, negative = cytotoxicity was -2.45% (inactive).

For `CC(C)NC(=O)Nc1cccc2c1O[C@H](CN(C)Cc1ccc(Cl)c(Cl)c1)[C@@H](C)CN([C@@H](C)CO)C2=O`, the activity change, negative = cytotoxicity was 3.16% (inactive). Regarding `O=C(Nc1ccc(-c2nc3ccc(NC(=O)c4ccccc4[N+](=O)[O-])cc3[nH]2)cc1)c1ccccc1[N+](=O)[O-]`, the activity change, negative = cytotoxicity is 6.25% (inactive).

In the case of `N#Cc1sc2nc(C3CC3)cc(-c3ccc(Cl)cc3)c2c1N`, the activity change, negative = cytotoxicity was -2.17% (inactive). To `COc1ccc(OC)c(CCNC(=O)c2ccc3c(c2)N(Cc2ccc(F)cc2)CCS3)c1` belongs -8.19% (inactive); to `CCC(=O)N1CCc2cc(-c3csc(NC(=O)c4ccco4)n3)ccc21`, -3.84% (inactive). For `C[C@@H]1CN([C@@H](C)CO)C(=O)c2cc(NC(=O)Cc3cn(C)c4ccccc34)ccc2O[C@@H]1CN(C)S(=O)(=O)c1ccc(F)cc1`, the activity change, negative = cytotoxicity was 6.07% (inactive).

Take `O=C(Nc1cccc(NC(=O)c2cc([N+](=O)[O-])ccc2Cl)n1)c1cc([N+](=O)[O-])ccc1Cl`: the activity change, negative = cytotoxicity is -3.61% (inactive). Consider `C[C@@H]1CN([C@@H](C)CO)C(=O)c2cc(NC(=O)Cc3cn(C)c4ccccc34)ccc2O[C@H]1CN(C)S(=O)(=O)c1ccc(F)cc1`, for which the activity change, negative = cytotoxicity is -10.2% (inactive). Turning to `C[C@H]1CN([C@@H](C)CO)C(=O)c2cccc(NS(C)(=O)=O)c2O[C@@H]1CN(C)Cc1ccc(Cl)c(Cl)c1`, the activity change, negative = cytotoxicity is 7.9% (inactive).
